Many of the other results were omitted from the sample, so hits are more common in it than they were.
Bfl-1 A1 inh: inhibitors of the anti-apoptotic protein A1, read as caspase activation; MEF A1-2A-BIM cells, Caspase-Glo 3/7 luminescence, 3 h; percent of clofoctol response, vehicle zero; caspase activation, % (no concentration beside the values); 330,000 compounds, 0.066% hits; AID 2462;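 active = over half of replicate activation scores above 10%, or exactly half above 10 with the replicate mean above 10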
UPR XBP1 act: activators of adaptive arm of unfolded protein response (XBP1) | CHO-XBP1 luciferase reporter, IRE1-XBP1 UPR activation, luminescence; percent of tunicamycin response, DMSO as zero | activation, % at 20 µM | 330,000 compounds, 0.33% hits;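 active = versus positive control, 20 µM dose yields 30% or more activation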;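 also: 100% = tunicamycin at 10 µg/mL and 0% = DMSO only wells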
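Assay system: CHO-XBP1 luciferase reporter cells; Schedule: 6 h treatment, 37 °C; Detection: glow luminescence from Steady-Glo reagent; Benchmarks: high control tunicamycin 10 µg/mL final, low control DMSO vehicle only.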
UPR CHOP act: apoptotic UPR (CHOP) activation; CHO-CHOP luciferase reporter, luminescence; percent of tunicamycin response over DMSO baseline; activation, % at 10 µM; 330,000 compounds, 0.34% hits; AID 449763;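 active = at 10 µM dose, activation of 40% or more, normalized to positive control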;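 also: 100% = tunicamycin at 10 µg/mL and 0% = DMSO alone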
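System: CHO CHOP reporter cells. Amount: 500 cells per well. Buffer or medium: F12 medium, 10% FBS. Compound dosing: one dose, 10 µM in 0.5% DMSO. Incubation: 6 h compound exposure at 37 °C after overnight seeding. Technique: Steady-Glo luciferase luminescence. Benchmarks: tunicamycin and DMSO controls.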
CHOP inh: blocks CHOP induction under ER stress. 220,000 compounds, 3.8% hits. CHO-K1 CHOP-promoter luciferase, tunicamycin-induced, 15-18 h. inhibition, % at 10 µM;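 active = compounds that reduced the stress-induced luciferase reporter signal by more than about 70% of percent inhibition, limit read from the data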;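 also: 0% = tunicamycin plus vehicle and 100% = wells without tunicamycin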
* = called active by the depositor; . = no result given.

SMILES	Bfl-1 A1 inh	UPR XBP1 act	UPR CHOP act	CHOP inh
COc1cc([N+](=O)[O-])ccc1NC(=O)Nc1nc2c(s1)CCCC2	-1	2	0	73*
Cc1cc(N2CCN(C(=O)c3ccco3)CC2)n2nc(-c3cccc(Cl)c3)cc2n1	0	3	7	96*
Cc1cc2c(cc1C)CSC(c1ccccc1OC(=O)C(C)C)SC2	0	1	0	72*
Cc1sc2ncnc(N/N=C/c3ccccc3O)c2c1C	0	.	.	55
CCOC(=O)c1nnn(-c2nonc2N)c1CN(C)Cc1ccccc1	0	-2	0	81*
CCN1C(=O)CSC1=NC1C2CC3CC(C2)CC1C3 (stereo not drawn)	-1	-2	-3	76*
COC(=O)c1cc2sccc2n1CC(=O)Nc1cccc(SC)c1	1	-2	2	85*
Cn1c(=O)c(C(=O)CN2CCCc3ccccc32)c(N)n(Cc2ccccc2)c1=O	0	-1	1	77*
CC1CCN(C(=O)COC(=O)Cn2cnc3ccccc32)CC1	-1	-1	-1	.
CCOC(=O)c1c(-c2ccc(C)o2)csc1NC(=O)CN(C)CC(=O)Nc1ccc(C)cc1	0	-2	1	89*
Cc1ccc2c(c1)C(c1ccncc1)=NNC(c1ccc(C(C)C)cc1)=N2	.	.	.	98*
Cc1cccc(N(CC(O)CON=C2c3ccccc3-c3ccccc32)S(C)(=O)=O)c1 (stereo not drawn)	0	-3	-2	70*
COc1ccc(/C=N/NC(=O)c2cc(Br)ccc2O)cc1Cn1cc(Cl)cn1	0	0	1	49
CN(C)c1ccc(C(CNS(=O)(=O)c2ccc3ccccc3c2)c2c[nH]c3ccccc23)cc1 (stereo not drawn)	-1	-1	1	76*
COc1ccc(CCNc2oc(COc3ccccc3)nc2C#N)cc1	.	0	-1	35
N#CCOC(=O)/C=C/c1ccc2c(c1)OCO2	-1	2	0	-1
Nc1ccc(C23CC4CC(CC(C4)C2)C3)cc1	-1	2	-1	75*
O=C(c1ccccc1)c1ccc(N2CCN(C(=O)c3cccc(F)c3F)CC2)c(F)c1	-1	-4	0	.
Cc1cccc(OCC(=O)N/N=C/c2cn[nH]c2-c2ccc(Cl)c(Cl)c2)c1	-2	1	2	80*
Cc1nc(N2CCN(C)CC2)c2sc(=S)n(-c3ccccc3)c2n1	0	1	1	-13
OCC[C@H]1C[C@@H](O)[C@H](O)[C@@]2(CCc3ccccc3O2)O1	-1	-1	-2	.
Oc1c(Cl)cc(Cl)cc1C1Nc2ccccc2-n2cccc21 (stereo not drawn)	0	-3	2	-9
O=C(CCCCCn1c(=S)[nH]c2ccc(N3CCOCC3)cc2c1=O)NCc1ccc(Cl)cc1	1	7	0	43
O=C(CC1CCCCC1)OCn1nnc2ccccc2c1=O	1	-1	-1	82*
COc1cc(S(=O)(=O)N2CCN(c3ccccn3)CC2)ccc1Br	0	-2	3	.
SMILES	Bfl-1 A1 inh	UPR XBP1 act	UPR CHOP act	CHOP inh
Cc1ccccc1/C=C/c1nc2ccccc2c(=O)[nH]1	-7	-3	4	9
O=C1c2cccc3cccc(c23)C(=O)N1CCN1CCN(C(=S)Nc2ccc(F)cc2)CC1	1	26	43*	22
CCc1nc2ccc(C(=O)NCCc3ccccc3OC)cc2nc1CC	1	2	2	.
CCCCOc1ccc(CSCCN)cc1Cl	-1	0	4	73*
COc1ccc(N2CCN(C(=O)CCS(=O)(=O)c3ccc(C)cc3)CC2)cc1	0	-4	-3	.
CC1CCc2[nH]c3ccc(C(=O)N4CCCC(C(F)(F)F)C4)cc3c2C1 (stereo not drawn)	0	2	2	.
COC(=O)c1ccc2c(=O)n(CC3CCCO3)c(SCC(=O)Nc3ccccc3OC)nc2c1 (stereo not drawn)	1	14	3	12
O=C1CN(c2nc(-c3ccccc3)c3cc(Cl)ccc3n2)c2ccccc2N1	-1	22	36	74*
O=C(N/N=C/c1cccnc1)c1cc2c(ccc3ccccc32)o1	0	0	-1	91*
COc1ccc(C(=O)NCC(c2ccco2)N(C)C)cc1S(=O)(=O)NCc1ccc(Cl)cc1 (stereo not drawn)	0	-1	0	.
